Pf Dd2 growth: blocks growth of Plasmodium falciparum Dd2 parasites | P. falciparum Dd2 growth, SYBR Green, 72 h; active compounds read low | activity change, % at 10 µM | actives 2.3% (n = 94,000); in the data active = activity change below about -80%; inconclusive = no clear call, values can overlap the other calls
GASC1 inh: KDM4C (human) demethylase inhibition. AID 720574. actives 0.15% (n = 96,000). GST-KDM4C 2-372, H3K9me3 peptide, LANCE TR-FRET. inhibition, % at 12.5 µM. Q9H3R0;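 active = mean replicate inhibition above about 25%, with at least 55% of replicates also reaching it, limit read from the data, passing the limit was not always enough; inconclusive = only one of those two conditions met; inactive = neither condition met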
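Compound: one test concentration per compound; Material: GST-GASC-1 enzyme fragment 2-372; Amount: GASC-1 enzyme at 10 nM final in reaction; Also added: H3K9me3 peptide substrate, Fe(II), 2-oxoglutarate; Technique: LANCE TR-FRET; Times: 30 min demethylation and 1 h detection at room temperature.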
T cruzi growth-1: inhibitors of T. cruzi proliferation. inhibition, % at 8.34 µM. T. cruzi beta-gal in NIH3T3, GalScreen luminescence, 90 h. actives 5.9% (n = 77,000);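 active = mean inhibition above about 93%, with at least 55% of replicates each passing it, limit read from the data, passing the limit was not always enough; inconclusive = only one of those two conditions holds; inactive = neither condition holds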
IDH1 mut inh: blocks human IDH1 R132H reductase activity | inhibition, % at 10 µM | O75874 | AID 624101 | actives 0.18% (n = 70,000) | diaphorase/resazurin fluorescence, 60 min; in the data active = inhibition above about 34%; inconclusive = no clear call, values can overlap the other calls; inactive = below about 11%;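 note: 0% = DMSO and 100% = no enzyme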
Target sequence (O75874 whole entry R132H): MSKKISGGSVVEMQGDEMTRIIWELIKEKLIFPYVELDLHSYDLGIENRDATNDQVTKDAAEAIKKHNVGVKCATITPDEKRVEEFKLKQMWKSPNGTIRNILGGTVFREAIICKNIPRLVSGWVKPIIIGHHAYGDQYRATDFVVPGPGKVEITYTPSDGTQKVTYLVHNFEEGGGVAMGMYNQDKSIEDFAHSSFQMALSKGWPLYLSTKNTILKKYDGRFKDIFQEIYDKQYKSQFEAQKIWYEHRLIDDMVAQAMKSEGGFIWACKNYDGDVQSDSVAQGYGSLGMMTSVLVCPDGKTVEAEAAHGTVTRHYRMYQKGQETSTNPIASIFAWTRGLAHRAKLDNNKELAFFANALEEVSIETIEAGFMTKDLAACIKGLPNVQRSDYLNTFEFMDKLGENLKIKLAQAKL
T cruzi growth-2: Trypanosoma cruzi proliferation inhibition; shares compounds with T cruzi growth-1; T. cruzi beta-gal in NIH3T3, GalScreen luminescence, 90 h; inhibition, % at 8.35 µM; actives 72% (n = 5,600);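 active = mean replicate inhibition above about 95% and at least 55% of replicates individually reaching it, limit read from the data; inconclusive = only one of the two criteria is met; inactive = neither criterion is met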
T cruzi growth-3: inhibitors of T. cruzi proliferation | shares compounds with T cruzi growth-1 | AID 651740 | actives 21% (n = 5,600) | inhibition, % at 2.09 µM | T. cruzi beta-gal in NIH3T3, GalScreen luminescence, 90 h;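 active = mean inhibition above about 95%, with at least 55% of replicates also reaching it, limit read from the data; inconclusive = meets just one of the two conditions; inactive = meets neither condition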;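 note: plate controls were neutral control median for no effect and positive control median for full effect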
3T3 cytotox: NIH/3T3 (mouse) viability loss | shares compounds with T cruzi growth-1 | NIH/3T3 viability, CellTiter-Glo ATP luminescence, 90 h | cytotoxicity (signal decrease), % at 8.35 µM | actives 14% (n = 5,600) | AID 651742;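 active = mean signal decrease across replicates above about 35% based on untreated-well scatter, with enough replicates individually passing, limit read from the data; inconclusive = no rule stated though some were filed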;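 note: 0% = median of neutral control wells and 100% = median of positive control wells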
NIH3T3 tox 2: cytotoxicity in mouse NIH/3T3 fibroblasts. AID 651744. actives 56% (n = 5,600). inhibition, % at 24.9 µM. NIH/3T3 viability, CellTiter-Glo ATP luminescence, 90 h. shares compounds with T cruzi growth-1;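 active = mean loss of cell viability signal at or above a set limit, and enough replicates individually reaching it; inconclusive = meets only the mean limit or only the replicate share; inactive = meets neither condition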;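 note: 0% = median of neutral control wells and 100% = median of positive control wells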
* marks the source's active call; other numbers are inactive results; ? = inconclusive; · = no result given. Most compounds without a hit are left out; they make up all but 5.9% or so of the library.

SMILES	Pf Dd2 growth	GASC1 inh	T cruzi growth-1	IDH1 mut inh	T cruzi growth-2	T cruzi growth-3	3T3 cytotox	NIH3T3 tox 2
CN(C)C(=O)c1cccc(-c2ccc3c(c2)[C@@H]2[C@@H](CCN2S(=O)(=O)c2cn(C)cn2)[C@@H](CO)N3)c1	16	0	?	·	103*	40	14	-9
C[C@@H]1CN([C@H](C)CO)C(=O)Cc2cc(NC(=O)Nc3ccc(C(F)(F)F)cc3)ccc2O[C@@H]1CN(C)Cc1ccc(C(=O)Nc2ccccc2N)cc1	-14	-1	?	0	100*	106*	55*	97*
CCNC(=O)C[C@H]1CC[C@H]2[C@@H](COC[C@H](O)CN2C(=O)c2cccnc2)O1	4	0	21	·	·	·	·	·
O=S(=O)(c1ccccc1)N1CC[C@@H]2[C@@H](CO)Nc3ccc(Br)cc3[C@@H]21	-9	-2	67	·	·	·	·	·
CC(C)CN(C[C@H]1N[C@H](CO)[C@@H]1c1ccccc1)C(=O)CN(C)C	-3	0	-6	·	·	·	·	·
O=C(Nc1cc(F)ccc1F)N1CC(=O)N2[C@H](CO)[C@H](c3ccc(-c4cccnc4)cc3)[C@@H]2C1	-2	-1	·	·	·	·	·	·
C[C@@H]1CN([C@H](C)CO)C(=O)c2cc(NC(=O)C3CCCCC3)ccc2O[C@@H](C)CCCCO[C@H]1CN(C)Cc1ccccc1	-56	8	99	·	·	·	·	·
COc1ccc(S(=O)(=O)Nc2ccc3c(c2)C(=O)N([C@H](C)CO)C[C@H](C)[C@H](CN(C)C(=O)NC(C)C)OCCCC[C@@H](C)O3)cc1	·	2	-14	4	·	·	·	·
COc1cccc(NC(=O)N2C[C@@H](O)COC[C@@H]3O[C@@H](CC(=O)NC4CCCC4)CC[C@H]32)c1	-3	1	8	·	·	·	·	·
C[C@@H]1CCCCO[C@H](CN(C)S(=O)(=O)c2ccc(F)cc2)[C@@H](C)CN([C@@H](C)CO)C(=O)c2cc(NS(=O)(=O)c3ccc(F)cc3)ccc2O1	-70	-1	111*	0	103*	62	-4	19
COc1ccc(S(=O)(=O)Nc2ccc3c(c2)C(=O)N([C@@H](C)CO)C[C@@H](C)[C@H](CN(C)S(=O)(=O)c2ccc(OC)cc2)OCCCC[C@@H](C)O3)cc1	-47	-1	?	·	108*	69	6	23
CC(C)C#Cc1ccc([C@H]2[C@@H](CO)N3CCCCN(C(=O)NC(C)C)C[C@H]23)cc1	-3	0	102*	·	111*	87	0	49*
O=C(C[C@@H]1CC[C@@H]2[C@H](COC[C@H](O)CN2S(=O)(=O)c2cccc(Cl)c2)O1)Nc1ccc(-c2ccccc2)cc1	-35	0	110*	·	93	111*	36*	75*
Cc1ccc(S(=O)(=O)N2CC[C@H]3[C@H](CO)Nc4ccc(-c5cccc(C(=O)N(C)C)c5)cc4[C@H]32)cc1	-30	-1	28	·	·	·	·	·
C[C@H]1CCCCO[C@H](CN(C)S(=O)(=O)c2ccc(F)cc2)[C@@H](C)CN([C@@H](C)CO)C(=O)c2cc(NC(=O)C3CCCCC3)ccc2O1	-77	-1	86	4	·	·	·	·
O=C(Nc1ccccc1)N1CCCCN2[C@@H](CO)[C@@H](c3ccc(C#Cc4cccnc4)cc3)[C@@H]2C1	-66	-1	105*	·	109*	90	18	81*
C[C@@H]1CN([C@H](C)CO)C(=O)c2cc(NC(=O)Nc3ccc4c(c3)OCO4)ccc2O[C@@H]1CN(C)Cc1ccc(C(=O)Nc2ccccc2N)cc1	-78	0	63	·	·	·	·	·
C[C@@H]1CN([C@@H](C)CO)S(=O)(=O)c2ccc(/C=C/c3ccccc3)cc2O[C@H]1CN(C)C(=O)c1ccc2c(c1)OCO2	-87*	·	118*	4	105*	85	42*	59*
COc1ccc(CN(C)C[C@@H]2Oc3c(NS(=O)(=O)c4c(C)noc4C)cccc3C(=O)N([C@@H](C)CO)C[C@@H]2C)cc1	11	-3	-69	1	·	·	·	·
COC(=O)c1cccc2nc3c(C(C)O)cccc3nc12 (centres undefined)	·	·	·	0	·	·	·	·
C[C@H]1CCCCO[C@@H](CN(C)C(=O)Nc2cccc3ccccc23)[C@@H](C)CN([C@@H](C)CO)C(=O)c2cc(NC(=O)Cc3ccccc3)ccc2O1	-92*	0	102*	3	115*	63	8	9
